SKKanGAS inh = inhibitors of SKKanGAS S. pyogenes growth in kanamycin (SK-promoter or general growth effect); BacTiter-Glo, 6 h; inhibition, % at 7.5 µM; hit rate 1.3% among 300,000; AID 1662;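 active means mean replicate score, as percent of positive control median, at least 50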;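 further: strain carries kanamycin resistance gene driven by streptokinase promoter and grows in 40 µg/ml kanamycin; loss of luminescence reflects streptokinase promoter inhibition or plain growth inhibition; 0% = median of DMSO wells and 100% = positive control at its reference dose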
HGIII-sPLA2 inh = Blocks human group III sPLA2 activity; Q9NZ20; hit rate 0.56% among 370,000; inhibition, % at 12.2 µM; QFRET BODIPY PC-A2 liposome hydrolysis, fluorescence;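 active means inhibition above mean plus 3 SD of compounds lying within the high and low control bounds, cut at about 19% in these data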;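 further: 0% = median of test compound wells and 100% = no enzyme DMSO wells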
Target sequence (Q9NZ20 whole entry, looked up): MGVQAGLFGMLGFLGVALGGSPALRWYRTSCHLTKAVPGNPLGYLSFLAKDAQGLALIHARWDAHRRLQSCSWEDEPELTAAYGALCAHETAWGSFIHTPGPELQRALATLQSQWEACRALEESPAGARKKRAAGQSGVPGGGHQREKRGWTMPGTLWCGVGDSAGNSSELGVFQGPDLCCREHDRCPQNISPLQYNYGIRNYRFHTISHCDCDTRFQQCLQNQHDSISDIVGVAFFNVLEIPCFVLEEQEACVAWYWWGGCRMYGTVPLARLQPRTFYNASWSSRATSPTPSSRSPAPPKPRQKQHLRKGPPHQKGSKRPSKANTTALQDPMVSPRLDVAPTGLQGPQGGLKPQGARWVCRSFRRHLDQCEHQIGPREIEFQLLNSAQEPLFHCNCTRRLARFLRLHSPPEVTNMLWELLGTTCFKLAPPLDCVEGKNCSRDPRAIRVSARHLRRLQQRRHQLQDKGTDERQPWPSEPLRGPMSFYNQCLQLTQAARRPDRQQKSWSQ
ARFGAP1 inhibitor = inhibitors of rat ARFGAP1; inhibition, % at 16.5 µM; AID 651572; Arfgap1-stimulated ARF1 GTP hydrolysis, GDP FP detection; hit rate 0.26% among 360,000; Q62848;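 active means inhibition above a per-plate limit, mean inhibition of low control wells plus 3 SD, cut at about 25% in these data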;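 further: 0% = DMSO wells with enzyme and 100% = wells lacking Arfgap1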
Target sequence (Q62848 1-136 limits assumed): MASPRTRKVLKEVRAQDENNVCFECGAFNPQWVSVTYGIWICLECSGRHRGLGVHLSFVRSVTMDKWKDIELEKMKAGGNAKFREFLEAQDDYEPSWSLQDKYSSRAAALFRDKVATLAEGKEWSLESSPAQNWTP
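Material – truncated rat Arfgap1 GAP domain · Buffer or medium – HEPES-based buffer, pH 7.5 · Reagent – human ARF1(Δ1-17)-GTP substrate · Dosing – 16.5 µM single point, 1.26% DMSO · Schedule – GTP hydrolysis reaction 2 h at 25 °C · Technique – GDP detection by fluorescence polarization · Benchmarks – No-Arfgap1 wells (100%) versus DMSO full-reaction wells (0%) · Repeats – single replicate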
ASAP1 GAP inh = ASAP1 ArfGAP inhibition | Q9ULH1 | ASAP1-stimulated ARF1 GTP hydrolysis, GDP FP detection | inhibition, % at 16.5 µM | hit rate 0.19% among 360,000 | AID 624377; in the data active means inhibition above about 25%;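 further: 0% = vehicle with enzyme and substrate and 100% = no enzyme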
Calb FLC = affects C. albicans growth with fluconazole | AID 1979 | hit rate 0.57% among 300,000 | C. albicans CaCi-2 (fluconazole-resistant clinical isolate) + fluconazole, Alamar Blue growth, 48 h | growth inhibition, % (test concentration not listed);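 active means growth inhibition above about 58% in most replicates, limit read from the data, passing the limit was not always enough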;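 further: all wells also contain fluconazole at 8 µg/ml as a sub-toxic cotreatment; 0% = median of DMSO wells and 100% = median of geldanamycin control wells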
sPLA2 confirm = human GIII-sPLA2 inhibition, confirmation | shares compounds with HGIII-sPLA2 inh | recombinant hGIII-sPLA2, BODIPY PC-A2 QFRET fluorescence | inhibition, % at 12.2 µM | hit rate 34% among 2,000;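 active means mean inhibition across triplicates above the hit cutoff set in the earlier primary screen, cut at about 19% in these data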;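 further: 0% = enzyme with DMSO and 100% = DMSO wells lacking enzyme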
BODIPY interf = optically interferes with 535nm fluorescence in sPLA2 counter-screen; BODIPY FL product fluorescence interference, QFRET; hit rate 8.5% among 2,000; inhibition, % at 12.2 µM; shares compounds with HGIII-sPLA2 inh; AID 743282;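 active means average inhibition above the solvent-only control mean plus 3 SD, cut at about 6% in these data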;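 further: 0% = DMSO with substrate plus product and 100% = DMSO with substrate alone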
BODIPY interf DR = interferes with 535nm fluorescence in dose response counter-screen; shares compounds with HGIII-sPLA2 inh; BODIPY FL product fluorescence interference, cell-free; IC50, µM; 240 tested, under 10 active; AID 743455;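 active means IC50 at or below 10 µM; inactive means IC50 above 10 µM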
Active calls of the source: *. Compounds with a hit are over-represented: about 2.3% of the library has one in this group of screens.

CCC[C@H]1[C@@H](NC(=O)/C=C/c2ccccc2)CC[C@@]23CCCN2C(=O)CCC[C@@H]13 was read as HGIII-sPLA2 inh -7.5.
Cc1cc(C)cc(NC(=O)OC2CCC23CCCCC3)c1 (stereo unspecified) was read as HGIII-sPLA2 inh -3.1.
For Cc1ccccc1N1CCN(C(=S)c2ccccc2)CC1 the results were SKKanGAS inh -2.5, HGIII-sPLA2 inh 21.1*, ARFGAP1 inhibitor -13.0, ASAP1 GAP inh 3.7, Calb FLC 0.0, sPLA2 confirm 10.4 and BODIPY interf -3.4.
Screening CCCCc1c(-c2ccccc2OC)ncn1Cc1ccc(F)c(F)c1 returned HGIII-sPLA2 inh -8.5, ARFGAP1 inhibitor 5.3 and ASAP1 GAP inh 2.8.
For COc1ccccc1NC(=O)NNC(=O)c1ccc2ccccc2c1O the results were SKKanGAS inh 9.5, HGIII-sPLA2 inh 30.0*, ARFGAP1 inhibitor 20.0, ASAP1 GAP inh 7.9, Calb FLC 3.2, sPLA2 confirm 35.9*, BODIPY interf 5.4 and BODIPY interf DR >122.
Screening COc1cc(CNc2ccc3[nH]c(=O)[nH]c3c2)ccc1OCc1ccccc1F returned SKKanGAS inh -4.0, HGIII-sPLA2 inh 23.6*, ARFGAP1 inhibitor -1.8, ASAP1 GAP inh 7.8, Calb FLC 35.1, sPLA2 confirm 24.1* and BODIPY interf -1.4.
N#Cc1c2c(c[nH]c1=O)CCN2Cc1ccccc1 was read as SKKanGAS inh 5.1, HGIII-sPLA2 inh 20.0*, ARFGAP1 inhibitor 3.2, ASAP1 GAP inh 4.2, Calb FLC -4.0, sPLA2 confirm 2.8 and BODIPY interf -9.6.
For S=C(Nc1ccccc1)N1CCCN1c1ccccc1 the results were SKKanGAS inh -12.7, HGIII-sPLA2 inh 20.3*, ARFGAP1 inhibitor 0.4, ASAP1 GAP inh -0.9, Calb FLC 0.5, sPLA2 confirm 4.2 and BODIPY interf -7.5.
COC(=O)c1ccc(NC(=S)NC(=O)c2cccnc2)cc1 was read as SKKanGAS inh 15.9, HGIII-sPLA2 inh 21.3*, ARFGAP1 inhibitor 4.4, ASAP1 GAP inh 21.2, Calb FLC -7.6, sPLA2 confirm 13.4 and BODIPY interf -4.3.
`Cc1ccc(NC(=S)N/N=C2/CCCCc3ccccc32)cc1` gave SKKanGAS inh 8.4, HGIII-sPLA2 inh 23.9*, ARFGAP1 inhibitor -6.8, ASAP1 GAP inh -14.3, Calb FLC 38.8, sPLA2 confirm 31.2*, BODIPY interf -3.4 and BODIPY interf DR >122.
`O=C(N/N=C/c1ccccn1)c1ccc(NC(=O)c2ccccc2Cl)cc1` gave SKKanGAS inh -0.1, HGIII-sPLA2 inh -7.5, ARFGAP1 inhibitor 8.6, ASAP1 GAP inh -5.6 and Calb FLC -0.9.
`CCC[C@H]1[C@@H](NC(=O)Nc2ccc3c(c2)OCO3)CC[C@@]23CCCN2C(=O)CCC[C@@H]13` gave HGIII-sPLA2 inh -6.5.
N#Cc1ccccc1Cn1c(=O)n(CCCC(=O)NCc2ccc3c(c2)OCO3)c(=O)c2ccccc21 was read as SKKanGAS inh -5.1, HGIII-sPLA2 inh 20.9*, ARFGAP1 inhibitor 0.8, ASAP1 GAP inh -8.7, Calb FLC 3.5, sPLA2 confirm -1.9 and BODIPY interf -10.1.
Screening CC(C)N(Cc1cn(Cc2ccccc2)nn1)S(=O)(=O)c1ccccc1Br returned HGIII-sPLA2 inh -2.6.
`CCC(C)CN1C(=O)CN(S(C)(=O)=O)CC1(C)C(=O)Nc1c(C)cccc1C` (stereo unspecified) gave HGIII-sPLA2 inh 0.6, ARFGAP1 inhibitor 9.2 and ASAP1 GAP inh -14.6.
`COC(=O)[C@]12C[C@H](CC(=O)NCc3ccccc3)C(=O)N(Cc3ccc4c(c3)OCO4)C1=C[C@H](C(C)C)O[C@@H]2C1CC1` gave HGIII-sPLA2 inh -9.5.
`S=c1[nH]cc(Cc2ccccc2)s1` gave SKKanGAS inh -3.9, HGIII-sPLA2 inh 38.1*, ARFGAP1 inhibitor -4.2, ASAP1 GAP inh -7.6, Calb FLC 23.8, sPLA2 confirm 27.1* and BODIPY interf -2.3.
Screening CCOc1ccc(C(=O)Nc2nncs2)cc1OCC returned SKKanGAS inh -5.0, HGIII-sPLA2 inh 21.6*, ARFGAP1 inhibitor 16.6, ASAP1 GAP inh 9.2, Calb FLC 7.2, sPLA2 confirm -1.9 and BODIPY interf 0.9.
For C=CCn1c(=S)[nH]c2nc3c(cc2c1=O)CCCC3 the results were SKKanGAS inh -6.1, HGIII-sPLA2 inh 23.3*, ARFGAP1 inhibitor -4.4, ASAP1 GAP inh 2.3, Calb FLC -32.1, sPLA2 confirm 11.8 and BODIPY interf -0.8.
`CC12CCC(C(=O)N(CSC(=S)N/N=C\c3ccccc3O)C1=O)C2(C)C` (stereo unspecified) gave SKKanGAS inh 107.9*, HGIII-sPLA2 inh 27.8*, ARFGAP1 inhibitor 10.9, ASAP1 GAP inh -1.8, Calb FLC 3.7, sPLA2 confirm 36.0* and BODIPY interf 3.6.
`COC(=O)C(CC(C)C)N(Cc1ccc(Br)cc1)S(=O)(=O)CCl` (stereo unspecified) gave HGIII-sPLA2 inh -9.6, ARFGAP1 inhibitor -5.1 and ASAP1 GAP inh 9.6.
CCC1Cc2[nH]c(=S)[nH]c(=O)c2C(c2ccc(Cl)cc2)O1 (stereo unspecified) was read as HGIII-sPLA2 inh 21.5*, ARFGAP1 inhibitor -3.8, ASAP1 GAP inh -9.7, sPLA2 confirm 0.2 and BODIPY interf -2.0.
Cn1c(Cn2c3ccccc3c3ccccc32)n[nH]c1=S was read as SKKanGAS inh 7.2, HGIII-sPLA2 inh 6.6, ARFGAP1 inhibitor 12.5, ASAP1 GAP inh 1.3 and Calb FLC -10.8.
`CCOC(=O)C1=C(C)N(C)C(=S)NC1c1ccccc1Cl` (stereo unspecified) gave SKKanGAS inh 1.1, HGIII-sPLA2 inh 21.2*, ARFGAP1 inhibitor -0.1, ASAP1 GAP inh 16.0, Calb FLC 1.6, sPLA2 confirm 19.0 and BODIPY interf -4.7.
For COCC(=O)N1CCN(C(=O)C(=O)c2cccc(C(F)(F)F)c2)CC1 the results were HGIII-sPLA2 inh 22.6*, ARFGAP1 inhibitor -1.1, ASAP1 GAP inh -0.9, sPLA2 confirm 1.1 and BODIPY interf -2.0.
Screening C=CCN1[C@@H](CC(C)C)COc2cccc(N3CCCC3)c2S1(=O)=O returned HGIII-sPLA2 inh 16.3.
Screening C[C@H](CO)N1C[C@H](C)[C@@H](CN(C)C(=O)Nc2ccc(-c3cccs3)cc2)OCc2cn(nn2)CCCC1=O returned HGIII-sPLA2 inh 1.3, ARFGAP1 inhibitor -6.4 and ASAP1 GAP inh -6.5.
